In ChEMBL document CHEMBL1641385, “Mammea E/BB, an isoprenylated dihydroxycoumarin protonophore that potently uncouples mitochondrial electron transport, disrupts hypoxic signaling in tumor cells” (J Nat Prod, 2010):
The source made the active and inactive calls. The rule behind the calls is not given here.

Tests used:
[1] = molecular target: T1, Hypoxia inducible factors; HIF-1-alpha, HIF-2-alpha (Homo sapiens, UniProt Q16665+Q99814); test: Inhibition of 1, 10-phenanthroline-induced HIF1 activation in human T47D cells by HRE3-TK-luciferase reporter gene assay; assay type: cell-based
[2] = molecular target: T1, Hypoxia inducible factors; HIF-1-alpha, HIF-2-alpha; conditions: T47D, at 1 to 10 µM
[3] = molecular target: T1, Hypoxia inducible factors; HIF-1-alpha, HIF-2-alpha; test: Inhibition of hypoxia-induced HIF1 activation in human T47D cells by HRE3-TK-luciferase reporter gene assay; assay type: cell-based
T47D [4] = test: Effect on cellular respiration in human T47D cells assessed as decrease in oxygen consumption at 10 uM; assay type: functional
In short: (§1)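 Oxygen consumption of intact T47D cells monitored with a Clark-type electrode. Rate with compound expressed as % control (compound rate/control rate). n = 3; FCCP run as positive control.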

[5] = molecular target: T1, Hypoxia inducible factors; HIF-1-alpha, HIF-2-alpha; test: Inhibition of HIF1-mediated proliferation of hypoxia-stimulated human SK-BR-3 cells at 0.31 to 20 uM after 48 hrs by SRB assay; assay type: cell-based
In short: (§2)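 Exponentially growing cells were seeded at 30,000/well and held overnight at 37 °C in DMEM/F12 with 10% FBS and pen/strep. Compound (0.31–20 µM) was added in serum-free medium for 48 h. Viability was read by sulforhodamine B. % Inhibition = [1 − (ODtreated/ODcontrol)] × 100, from triplicate wells.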

[6] = molecular target: T1, Hypoxia inducible factors; HIF-1-alpha, HIF-2-alpha; test: Inhibition of 1, 10-phenanthroline-induced HIF1 activation in human PC3 cells by HRE3-TK-luciferase reporter gene assay; assay type: cell-based; conditions: pc-3
In short: (§3)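 HIF-1 activity measured with the pHRE3-TK-Luc luciferase reporter in PC-3 cells. Cycloheximide 100 µM served as the positive control. Run in triplicate, representative of two independent experiments. IC50 reported with 95% CI.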

[7] = molecular target: T1, Hypoxia inducible factors; HIF-1-alpha, HIF-2-alpha; test: Inhibition of HIF1-mediated proliferation of hypoxia-stimulated human PC3 cells at 20 uM after 48 hrs by SRB assay; assay type: cell-based; conditions: PC-3; in short: as §2
MDA-MB-231 [8] = test: Inhibition of human MDA-MB-231 cell migration at 5 to 20 uM after 22 hrs under hypoxic condition; assay type: functional, cell-based
In short: (§4)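 Confluent MDA-MB-231 monolayers were scratched with pipet tips. Compound (5 or 20 µM) was added for 22 h under normoxia (95% air:5% CO2) or hypoxia (1% O2:94% N2:5% CO2). Cells were then fixed, stained and imaged. Parallel viability was checked by sulforhodamine B, as % of untreated control under matching oxygen conditions.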

[9] = molecular target: T1, Hypoxia inducible factors; HIF-1-alpha, HIF-2-alpha; test: Inhibition of HIF1-mediated proliferation of hypoxia-stimulated human MDA-MB-231 cells at 0.31 to 20 uM after 48 hrs by SRB assay; assay type: cell-based; in short: as §2
[10] = molecular target: T1, Hypoxia inducible factors; HIF-1-alpha, HIF-2-alpha; test: Inhibition of HIF1-mediated proliferation of hypoxia-stimulated human SK-BR-3 cells at 20 uM after 48 hrs by SRB assay; assay type: cell-based; in short: as §2
[11] = molecular target: T1, Hypoxia inducible factors; HIF-1-alpha, HIF-2-alpha; test: Inhibition of HIF1-mediated proliferation of hypoxia-stimulated human SK-BR-3 cells up to 20 uM after 16 hrs by SRB assay; assay type: cell-based
In short: (§5)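 Short-term viability: cells exposed to compound at up to 20 µM for 16 h under hypoxia (1% O2), then read by sulforhodamine B and expressed as % inhibition of untreated control.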

T47D [12] = test: Decrease in mitochondrial membrane potential in human T47D cells 1 to 10 uM after 15 mins by TMRM assay; assay type: functional, cell-based
In short: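 T47D cells seeded at 100,000/well on chambered coverglass overnight, then switched to TES buffer (20 mM, pH 7.3) with salts, 5 mM glucose, 0.3% BSA and 2 nM TMRM. Loaded 1 h 15 min at 37 °C, then compound added for 15 min. Live-cell epifluorescence imaging; FCCP as reference.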

[13] = molecular target: T1, Hypoxia inducible factors; HIF-1-alpha, HIF-2-alpha; test: Inhibition of HIF1-mediated proliferation of hypoxia-stimulated human PC3 cells up to 20 uM after 16 hrs by SRB assay; assay type: cell-based; conditions: PC-3; in short: as §5
[14] = molecular target: T1, Hypoxia inducible factors; HIF-1-alpha, HIF-2-alpha; test: Inhibition of HIF1-mediated proliferation of hypoxia-stimulated human MDA-MB-231 cells at 20 uM after 48 hrs by SRB assay; assay type: cell-based; in short: as §2
[15] = molecular target: T1, Hypoxia inducible factors; HIF-1-alpha, HIF-2-alpha; test: Inhibition of HIF1-mediated proliferation of hypoxia-stimulated human T47D cells at 20 uM after 48 hrs by SRB assay; assay type: cell-based; in short: as §2
[16] = molecular target: T1, Hypoxia inducible factors; HIF-1-alpha, HIF-2-alpha; test: Inhibition of HIF1-mediated proliferation of hypoxia-stimulated human T47D cells at 0.31 to 20 uM after 48 hrs by SRB assay; assay type: cell-based; in short: as §2
MDA-MB-231 [17] = test: Inhibition of human MDA-MB-231 cell migration at 5 to 20 uM after 22 hrs under normoxic condition; assay type: functional, cell-based; in short: as §4
[18] = molecular target: T1, Hypoxia inducible factors; HIF-1-alpha, HIF-2-alpha; test: Inhibition of HIF1-mediated proliferation of hypoxia-stimulated human MDA-MB-231 cells up to 20 uM after 16 hrs by SRB assay; assay type: cell-based; in short: as §5
T47D [19] = test: Effect on cellular respiration in human T47D cells assessed as increase in oxygen consumption at 1 uM; assay type: functional; in short: as §1
T47D [20] = test: Effect on cellular respiration in human T47D cells assessed as increase in oxygen consumption at 1 uM in presence of mitochondrial uncoupler FCCP; assay type: functional, cell-based
[21] = molecular target: T1, Hypoxia inducible factors; HIF-1-alpha, HIF-2-alpha; test: Inhibition of hypoxia-induced HIF1 activation in human PC3 cells by HRE3-TK-luciferase reporter gene assay; assay type: cell-based; conditions: pc-3; in short: as §3
T47D [22] = test: Effect on cellular respiration in human T47D cells assessed as decrease in oxygen consumption at 10 uM n presence of mitochondrial uncoupler FCCP; assay type: functional, cell-based
[23] = molecular target: T1, Hypoxia inducible factors; HIF-1-alpha, HIF-2-alpha; test: Inhibition of HIF1-mediated migration of human MDA-MB-231 cells at 20 uM by wound healing assay; assay type: cell-based; in short: as §4
[24] = molecular target: T1, Hypoxia inducible factors; HIF-1-alpha, HIF-2-alpha; test: Inhibition of HIF1-mediated secreted VEGF expression in hypoxia-stimulated human T47D cells by […]; assay type: cell-based
In short: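 T47D cells treated with compound (1, 3, 10 µM) under hypoxia (1% O2, 16 h). Secreted VEGF in conditioned medium quantified by ELISA and normalized to cellular protein (micro BCA). n = 3 from one experiment, representative of two. One-way ANOVA with Bonferroni post hoc.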

T47D [25] = test: Induction of state 4 respiration of human T47D cells; assay type: functional, cell-based
In short: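 T47D respiration measured by Clark-type electrode. Oligomycin (1 µM final) added to establish state 4 respiration, then compound added at specified concentrations to test resumption of oxygen consumption; FCCP used as positive control.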

[26] = molecular target: T1, Hypoxia inducible factors; HIF-1-alpha, HIF-2-alpha; test: Inhibition of HIF1-mediated proliferation of hypoxia-stimulated human SK-BR-3 cells after 48 hrs by SRB assay; assay type: cell-based; in short: as §2
[27] = molecular target: T1, Hypoxia inducible factors; HIF-1-alpha, HIF-2-alpha; test: Inhibition of HIF1-mediated proliferation of hypoxia-stimulated human PC3 cells at 0.31 to 20 uM after 48 hrs by SRB assay; assay type: cell-based; conditions: PC-3; in short: as §2
[28] = molecular target: T1, Hypoxia inducible factors; HIF-1-alpha, HIF-2-alpha; test: Inhibition of HIF1-mediated proliferation of hypoxia-stimulated human PC3 cells after 48 hrs by SRB assay; assay type: cell-based; conditions: PC-3; in short: as §2
T47D [29] = test: Cytotoxicity against human T47D cells; assay type: cell-based
[30] = molecular target: T1, Hypoxia inducible factors; HIF-1-alpha, HIF-2-alpha; test: Inhibition of HIF1-mediated proliferation of hypoxia-stimulated human MDA-MB-231 cells after 48 hrs by SRB assay; assay type: cell-based; in short: as §2
[31] = molecular target: T1, Hypoxia inducible factors; HIF-1-alpha, HIF-2-alpha; test: Inhibition of HIF1-mediated proliferation of hypoxia-stimulated human T47D cells up to 20 uM after 16 hrs by SRB assay; assay type: cell-based; in short: as §5

N#CC(C#N)=NNc1ccc(OC(F)(F)F)cc1 was tested, and the IC50 [1] was 0.31 µM, the inhibition [2] was “Active” and the IC50 [3] was 0.51 µM.

CCC(C)C(=O)c1c(O)c(CC=C(C)C)c(O)c2c(C(CC)OC(C)=O)cc(=O)oc12 (centres undefined) gave an inhibition at 10 µM (T47D [4]) of 50%, an inhibition [5] of 50% and an IC50 [6] of 6.5 µM. The IC50 [1] was 0.89 µM, the inhibition [7] was 40% and the Activity (MDA-MB-231 [8]) was “Active”. The inhibition [9] was 50%, the inhibition [10] was 53% and the inhibition [11] was less than 30%. The inhibition (T47D [12]) was “Active”, the inhibition [13] was less than 30% and the inhibition [14] was 52%. The inhibition [15] was 54%, the inhibition [16] was 50% and the Activity (MDA-MB-231 [17]) was “Active”. The inhibition [18] was less than 30%, the Activity (T47D [19]) was 30% and the inhibition [2] was “inactive”. The Activity (T47D [20]) was “Active”, the IC50 [21] was 2 µM and the Activity (T47D [22]) was “Active”. For the same compound, the inhibition [23] was 25%, the inhibition [24] was “Dose-dependent effect” and the Activity (T47D [25]) was “Active”. The inhibition [26] was “Dose-dependent effect”, the inhibition [27] was 40% and the inhibition [28] was “Dose-dependent effect”. The IC50 (T47D [29]) was greater than 20 µM, the inhibition [30] was “Dose-dependent effect” and the inhibition [31] was less than 30%. For the same compound, the IC50 [3] was 0.96 µM.
